Compound activity as filed in PubChem.
In the library only some 2% were active in any assay of this set; here they are far more common.
MIN6 prolif – inducers of beta-cell replication in MIN6 cells. MIN6 cells proliferation, ATPlite luminescence, 48 h; cells starved in 0.2% serum; 100% = growth in 10% serum. proliferation, % at 10 µM. actives 0.29% (n = 330,000). AID 2380;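 active = compounds whose signal lies at least 3.5 SD above the mean of all wells on their plate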;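 note: 0% = DMSO-treated cells in low-serum medium and 100% = 10% serum control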
HKDC1 inhibitor – blocks human hexokinase HKDC1 activity | Q2TB90 | recombinant HKDC1, G6PDH/diaphorase resazurin coupled fluorescence | inhibition, % at 20 µM | actives 0.16% (n = 340,000);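 active = inhibition above about 35% when tested at 20 µM, limit read from the data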;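 note: plate controls were DMSO wells with enzyme for no effect and DMSO wells lacking enzyme for full effect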
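Test system: recombinant HKDC1 (HK5) hexokinase enzyme, produced in-house / Doses: 20 µM test compound, 1% DMSO / Timing: 90 min, room temperature / Detection: G6PDH/diaphorase-coupled fluorescence, 1 mM NADP, 100 µM resazurin, 525/613 nm / Control set: DMSO wells with and without enzyme mix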
VIM-2 inh – blocks Pseudomonas aeruginosa VIM-2 metallo-beta-lactamase | purified VIM-2, nitrocefin hydrolysis, epi-absorbance fluorescence | inhibition, % at 5.6 µM | actives 0.89% (n = 290,000) | AID 1527;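 active = inhibition above the mean of all tested compounds plus 3 SD, cutoff set per screening run, cut at about 7.5% in these data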;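 note: red hydrolysis product quenches plate fluorescence so inhibitors raise well fluorescence; 0% = enzyme with DMSO and 100% = DMSO without enzyme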
PvdQ inh – P. aeruginosa PvdQ acylase inhibition | inhibition, % at 10 µM | AID 488965 | actives 0.063% (n = 340,000) | purified PvdQ acylase, fluorescence plate reader; in the data active = inhibition above about 30%, passing the limit was not always enough;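 note: 0% = vehicle neutral wells and 100% = reference inhibitor wells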
IMP-1 inhibitor – inhibitors of Pseudomonas aeruginosa IMP-1 metallo-beta-lactamase. purified IMP-1, nitrocefin hydrolysis, epi-absorbance fluorescence. actives 0.45% (n = 290,000). inhibition, % at 5.6 µM;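 active = inhibition above the mean plus 3 SD of all compounds in the same screening run, cut at about 4.5% in these data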;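 note: 0% = IMP-1 with DMSO and 100% = DMSO wells lacking enzyme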
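Assay system: purified IMP-1; Quantity: IMP-1 0.2 nM before substrate addition; Medium: HEPES buffer pH 7.1 with ZnSO4 and Brij 35; Incubation: 15 min enzyme–compound preincubation, then 25 min nitrocefin reaction, 25 °C; Signal: fluorescence quenching readout, ex 480/em 530 nm; Controls: DMSO with and without IMP-1; Repeats: singlicate testing.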
ATG4B inhibitor – blocks human ATG4B protease cleavage of LC3 substrate. Q9Y4P1. ATG4B cleavage of LC3-PLA2, NBD-HPC fluorescence, 1 h. inhibition, % at 8.33 µM. actives 0.51% (n = 340,000). AID 504462; in the data active = inhibition above about 40%
Target sequence (Q9Y4P1 whole entry, looked up): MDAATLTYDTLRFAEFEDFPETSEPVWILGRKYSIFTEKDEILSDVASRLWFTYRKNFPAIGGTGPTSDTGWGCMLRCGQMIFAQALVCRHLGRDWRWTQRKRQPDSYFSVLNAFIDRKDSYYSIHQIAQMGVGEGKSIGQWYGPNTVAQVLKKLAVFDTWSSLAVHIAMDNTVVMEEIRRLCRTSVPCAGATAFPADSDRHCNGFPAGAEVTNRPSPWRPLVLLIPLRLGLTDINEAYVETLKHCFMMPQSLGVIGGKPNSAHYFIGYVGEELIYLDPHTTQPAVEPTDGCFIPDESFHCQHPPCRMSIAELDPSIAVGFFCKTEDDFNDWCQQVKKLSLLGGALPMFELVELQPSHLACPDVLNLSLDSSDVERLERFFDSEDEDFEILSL
ATG4B confirm – confirmation of human ATG4B inhibitors; shares compounds with ATG4B inhibitor; ATG4B protease fluorescent substrate cleavage assay; inhibition, % at 8.33 µM; actives 92% (n = 320); AID 504757; in the data active = inhibition above about 39%
PLA2 ctr – counter-screen for ATG4B inhibitors: human phospholipase A2; inhibition, % at 8.33 µM; purified PLA2, NBD-C6-HPC fluorescence, 45 min; shares compounds with ATG4B inhibitor; actives 66% (n = 1,600); in the data active = inhibition above about 50%
Target sequence (P04054 whole entry, looked up): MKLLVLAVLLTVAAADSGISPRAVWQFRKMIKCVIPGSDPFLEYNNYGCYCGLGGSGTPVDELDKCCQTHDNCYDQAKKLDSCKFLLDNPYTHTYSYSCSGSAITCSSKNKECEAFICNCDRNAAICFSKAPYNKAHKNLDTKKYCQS
* hit, by the source's call.

O=C(Nc1nc(-c2ccccc2)cs1)c1ccccc1NS(=O)(=O)c1ccc(F)cc1 was read as MIN6 prolif -6.2, HKDC1 inhibitor 20.4, VIM-2 inh 0.6, PvdQ inh -10.2, IMP-1 inhibitor 0.7, ATG4B inhibitor 53.6* and PLA2 ctr 62.4*.
N#CC(c1ccc(=O)[nH]n1)c1ccc(Cl)cc1Cl (stereo not drawn) was read as MIN6 prolif 0.0, HKDC1 inhibitor -6.2, VIM-2 inh -2.2, PvdQ inh 5.2, IMP-1 inhibitor -2.5 and ATG4B inhibitor -3.5.
CCOC(=O)C1(CCc2ccccc2)CCN(Cc2cnc(N(C)C)s2)CC1 was read as MIN6 prolif -0.6, HKDC1 inhibitor -8.8, VIM-2 inh -5.9, PvdQ inh -3.3, IMP-1 inhibitor -2.6 and ATG4B inhibitor -2.4.
For O=C(Nc1ccccc1Cl)C1C(c2ccccc2)C1(Cl)Cl (stereo not drawn) the results were MIN6 prolif -3.7, HKDC1 inhibitor -1.9, VIM-2 inh -0.1, PvdQ inh 5.6, IMP-1 inhibitor -1.1, ATG4B inhibitor 51.6* and PLA2 ctr 56.3*.
`Cc1cccc(C)c1OCc1cc(C(=O)NCc2ccc(Cl)s2)no1` gave MIN6 prolif -3.8, HKDC1 inhibitor -2.7, VIM-2 inh -5.2, PvdQ inh -18.6, IMP-1 inhibitor -1.7, ATG4B inhibitor 60.7* and PLA2 ctr 67.0*.
For Cc1cccc(N=C2NC(=O)/C(=C/C=C/c3ccco3)S2)c1C the results were HKDC1 inhibitor 11.2, VIM-2 inh -2.1, PvdQ inh 1.9, IMP-1 inhibitor 4.8*, ATG4B inhibitor 83.2* and PLA2 ctr 51.2*.
Screening O=C1Nc2ccc(F)cc2C12Nc1ccccc1-c1nnc(SCc3ccccc3F)nc1O2 (stereo not drawn) returned MIN6 prolif -4.5, HKDC1 inhibitor 15.9, VIM-2 inh -3.5, PvdQ inh -3.6, IMP-1 inhibitor -3.5 and ATG4B inhibitor 10.8.
`O=C1NC(=O)/C(=C\c2ccccc2OCc2ccccc2)S1` gave MIN6 prolif -3.0, HKDC1 inhibitor 11.8, VIM-2 inh -0.9, PvdQ inh -8.1, IMP-1 inhibitor -0.8, ATG4B inhibitor 46.7*, ATG4B confirm 59.0* and PLA2 ctr 49.2.
For COc1ccccc1NS(=O)(=O)c1cccc(C(=O)N/N=C(\C)c2ccc3c(c2)OCCO3)c1 the results were MIN6 prolif 1.2, HKDC1 inhibitor -8.7, VIM-2 inh -2.5, PvdQ inh 4.7, IMP-1 inhibitor -3.5 and ATG4B inhibitor -12.7.
`Cc1cc(N/N=C/c2ccc(Cl)cc2)nc(NCc2ccccc2)n1` gave MIN6 prolif -6.1, HKDC1 inhibitor -2.3, VIM-2 inh -2.6, PvdQ inh -4.9, IMP-1 inhibitor -4.0 and ATG4B inhibitor 23.2.
Cc1ccc(-c2n[nH]c(=O)c3ccccc23)cc1S(=O)(=O)NCCN1CCOCC1 was read as MIN6 prolif 0.8, HKDC1 inhibitor -2.5, VIM-2 inh 7.5, PvdQ inh -15.8, IMP-1 inhibitor -1.8 and ATG4B inhibitor -6.4.
Cc1ccc(C(C(=O)NC2CCCCC2)N(C(=O)c2csnn2)C2CC2)cc1 (stereo not drawn) was read as MIN6 prolif -0.4, HKDC1 inhibitor -4.7, VIM-2 inh -2.7, PvdQ inh -16.7, IMP-1 inhibitor -2.2 and ATG4B inhibitor -13.3.
Screening O=C1NN(c2ccccc2)C(=O)/C1=C/c1ccc(Sc2cccc3ccccc23)o1 returned MIN6 prolif 0.0, HKDC1 inhibitor 19.0, VIM-2 inh 4.2, PvdQ inh -4.8, IMP-1 inhibitor 2.3, ATG4B inhibitor 43.7*, ATG4B confirm 50.8* and PLA2 ctr 31.8.
For CC12CCC(=O)N1C(C(=O)NCc1ccc(Cl)cc1Cl)CS2 (stereo not drawn) the results were MIN6 prolif -6.1, HKDC1 inhibitor -1.8, PvdQ inh -12.3 and ATG4B inhibitor 5.4.
`CC(NCCCOc1cccc2ccccc12)c1ccccc1` (stereo not drawn) gave MIN6 prolif -4.9, HKDC1 inhibitor 8.9, VIM-2 inh -0.9, PvdQ inh -20.0, IMP-1 inhibitor -2.2 and ATG4B inhibitor -9.2.
For CCOc1ccc(C2=NNC(c3cccnc3)=Nc3ccc(OC)cc32)cc1 the results were MIN6 prolif -0.9, HKDC1 inhibitor 0.6, VIM-2 inh -0.1, PvdQ inh 4.5, IMP-1 inhibitor -2.5 and ATG4B inhibitor 21.4.
Screening CCOc1cc(/C=C2\N=C(SCC)SC2=O)cc([N+](=O)[O-])c1OC(C)=O returned MIN6 prolif -3.8, HKDC1 inhibitor 8.8, VIM-2 inh 0.8, PvdQ inh -9.9, IMP-1 inhibitor -1.9, ATG4B inhibitor 76.1* and PLA2 ctr 75.1*.
For Cc1cc(N/N=C/c2ccccc2F)nc(NCc2ccccc2)n1 the results were MIN6 prolif -3.2, HKDC1 inhibitor 0.0, VIM-2 inh -1.4, PvdQ inh 6.1, IMP-1 inhibitor -3.0, ATG4B inhibitor 58.5* and PLA2 ctr 79.2*.
Screening CCc1oc2ccccc2c1C(=O)c1cc(Br)c(O)c(Br)c1 returned MIN6 prolif -7.7, HKDC1 inhibitor 3.3, VIM-2 inh -1.2, PvdQ inh -0.7, IMP-1 inhibitor -1.9, ATG4B inhibitor 95.5* and PLA2 ctr 96.2*.
Cc1ccc(C(C(=O)NC2CCCCC2)N(Cc2ccccc2)C(=O)Cc2c[nH]c3ccccc23)o1 (stereo not drawn) was read as MIN6 prolif -2.9, HKDC1 inhibitor 1.1, VIM-2 inh -3.0, PvdQ inh -19.4, IMP-1 inhibitor -4.0 and ATG4B inhibitor 31.7.
`O=C(O)c1cc(-c2ccc(-c3c(-c4ccc5c(c4)OCO5)noc3-c3ccsc3)cc2)nc2ccccc12` gave HKDC1 inhibitor 3.6, VIM-2 inh -2.4, PvdQ inh -15.1, IMP-1 inhibitor -4.8, ATG4B inhibitor 62.2*, ATG4B confirm 17.8 and PLA2 ctr 34.2.
Cc1cc(C(=O)N2CCCC(C(=O)c3ccc(Oc4ccccc4)cc3)C2)n[nH]1 (stereo not drawn) was read as MIN6 prolif -2.1, HKDC1 inhibitor -3.3, VIM-2 inh -4.1, PvdQ inh -17.2, IMP-1 inhibitor -2.3, ATG4B inhibitor 46.2*, ATG4B confirm 61.7* and PLA2 ctr 38.7.
`Cc1ccc(-c2ccc3c(c2)S(=O)(=O)c2ccccc2C3=O)cc1` gave MIN6 prolif 4.2.
Oc1ccc(Cl)cc1Sc1cc(Cl)ccc1O was read as HKDC1 inhibitor 4.1, PvdQ inh 14.4, ATG4B inhibitor 47.0*, ATG4B confirm 58.6* and PLA2 ctr 24.7.
Screening c1ccc(-c2ccc(-c3cnc4n3CCCCC4)cc2)cc1 returned MIN6 prolif -2.8, HKDC1 inhibitor -2.2, VIM-2 inh -0.4, PvdQ inh -13.2, IMP-1 inhibitor -0.8, ATG4B inhibitor 52.4* and PLA2 ctr 58.9*.
